Measured values collected from several papers.
Lines come from different studies, so protocols differ.
Target: Protein-tyrosine kinase 6 (PTK6, Homo sapiens, UniProt Q13882)

For `CC(C)(C)c1nc2c(s1)c1nc(N)ncc1c1ccc(NS(=O)(=O)c3c(F)cccc3F)c(F)c12`, the remaining activity was 104% (enzyme activity; inhibitor; radiometric; 1 µM).
With `CNC(=O)c1cc(Oc2ccc(NC(=O)Nc3ccc(Cl)c(C(F)(F)F)c3)cc2)ccn1` the inhibition was -3% (enzyme activity; inhibitor; 0.3 µM).
`Cc1sc(C(=O)NC2COC2)cc1-n1cc(NC(=O)Nc2c(F)cccc2Cl)cn1` has a remaining activity of 78.9% (enzyme activity; inhibitor; 10 µM).
`NS(=O)(=O)c1cc(NC(=O)C2(c3ccccc3Cl)CC2)ccc1Oc1cccc(Cl)c1` has a remaining binding of 99% (cell-free assay; competition with immobilised ligand; 1 µM).
The remaining signal of `Cc1ccc(NC(=O)c2ccc(C)c(C(F)(F)F)c2)cc1C#Cc1nn(C2CCC(O)CC2)c2ncnc(N)c12` (stereo not shown) is reported as -1% (cell-free assay; 10 µM).
`Cc1cnc(NC2CCOCC2)nc1-n1cnc(C(=O)NC(CN)c2cc(F)cc(Cl)c2)c1` (stereo not shown) has a remaining activity of 127% (enzyme activity; inhibitor; radiometric; 1 µM).
For `CN(c1ccnc(CNc2nc(Nc3ccc4c(c3)CC(=O)N4)ncc2C(F)(F)F)n1)S(C)(=O)=O`, the remaining binding was 100% (cell-free assay; competition with immobilised ligand; 1 µM).
`COc1cc(Nc2cnc(C#N)c(O[C@H](C)CN(C)C)n2)ncc1-c1cnn(C)c1` gave a remaining activity of 91% (enzyme activity; inhibitor; radiometric; 10 µM).
With `Cc1nc(Cc2cccc(C(F)(F)F)c2)sc1-c1ccc(C(N)=O)nc1` the remaining binding was 100% (cell-free assay; competition with immobilised ligand; 1 µM).
`N#CCCc1ccc2c(c1)-c1[nH]c3ccc([N+](=O)[O-])cc3c1CC(=O)N2` gave a remaining signal of 94.6% (cell-free assay; 0.5 µM).
The inhibition of `C=CC(=O)Nc1cc(Nc2nccc(Nc3cc(Cl)c(F)cc3C(C)(C)O)n2)c(OC)cc1N1CC[C@@H](N(C)C)C1` is reported as 63% (enzyme activity; inhibitor; 1 µM).
`COc1ccc2c(O[C@@H]3C[C@H]4C(=O)N[C@]5(C(=O)O)CC5/C=C\CCCCC[C@H](NC(=O)OC5CCCC5)C(=O)N4C3)cc(-c3csc(NC(=O)C(C)C)n3)nc2c1C` (stereo partly shown) has a remaining binding of 97% (cell-free assay; competition with immobilised ligand; 1 µM).
With `CCCOc1ccc(OC)c(F)c1C(=O)c1ccc(C(=O)N[C@@H]2CNC[C@H]2NC(=O)c2ccc3[nH]ncc3c2)cc1` the remaining activity was 97% (enzyme activity; inhibitor; 10 µM).
`CS(=O)(=O)N1CCCC(NC(=O)[C@H](CCC2CCCCC2)NC(=O)c2ccc(CNc3ncnc4c3nnn4-c3ccccc3)cc2)C1` (stereo partly shown) gave a remaining binding of 76% (cell-free assay; competition with immobilised ligand; 0.1 µM).
`O=C(Nc1cnn(-c2csc(C(=O)NC3COC3)c2)c1)Nc1ccccc1Cl` has a remaining activity of 118% (enzyme activity; inhibitor; 5 µM).
With `CS(=O)(=O)CCNCc1ccc(-c2ccc3ncnc(Nc4ccc(OCc5cccc(F)c5)c(Cl)c4)c3c2)o1` the remaining signal was 103% (cell-free assay; 0.5 µM).
With `Cc1ccc(Nc2nccc(N(C)c3ccc4c(C)n(C)nc4c3)n2)cc1S(N)(=O)=O` the inhibition was 88% (enzyme activity; inhibitor; 10 µM).
With `FC(F)(F)Oc1cccc(-c2cnc3ccc(-c4ccncc4)nn23)c1` the activity vs control was 72% (enzyme activity; inhibitor; radiometric; 1 µM).
The remaining binding of `Cc1cc(C)c(-n2ccn3nc(-c4cccnc4)cc23)cc1NC(=O)c1cc(C#N)cc(S(F)(F)(F)(F)F)c1` is reported as 99.5% (cell-free assay; competition with immobilised ligand; 0.1 µM).
`COc1cc2nccc(Oc3ccc(NC(=O)c4c5n(n(-c6ccc(F)cc6)c4=O)CCCC5)cc3)c2cc1OC` has an inhibition of 37% (enzyme activity; inhibitor; 0.1 µM).
With `Cc1ccc(C(=O)Nc2ccc(CN3CCN(C)CC3)c(C(F)(F)F)c2)cc1C#Cc1cnc2cccnn12` the remaining activity was 95% (enzyme activity; inhibitor; 23.5 nM).
The remaining binding of `CNC(=O)Nc1ccc2c(c1)[C@@]1(CC2)OC(=O)N(CC(=O)N(Cc2ccc(F)cc2)[C@@H](C)C(F)(F)F)C1=O` is reported as 90% (cell-free assay; competition with immobilised ligand; 1 µM).
`CCN(CC)CCNC(=O)c1c(C)[nH]c(/C=C2\C(=O)Nc3ccc(F)cc32)c1C` gave an inhibition of 74% (enzyme activity; inhibitor; 10 µM).
The remaining signal of `O=C1NC(=O)c2cc(Nc3ccc(F)cc3)c(Nc3ccc(F)cc3)cc21` is reported as 95.1% (cell-free assay; 0.5 µM).
The remaining activity of `CC(C)(O)[C@H]1CC[C@H](Nc2ccc3ncc(-c4cccc(C(F)(F)F)c4)n3n2)CC1` is reported as 50.4% (enzyme activity; inhibitor; 1 µM).
The remaining binding of `O=C(NS(=O)(=O)c1ccc(NCC2CCOCC2)c([N+](=O)[O-])c1)c1ccc(N2CCN(Cc3ccc(C(F)(F)F)cc3-c3ccc(Cl)cc3)CC2)cc1Oc1cnc2[nH]ccc2c1` is reported as 100% (cell-free assay; competition with immobilised ligand; 1 µM).
`CN(C)C1CCN(CC#Cc2nn(C3CCCC3)c3nc(NCc4ccccc4)ncc23)C1` (stereo not shown) gave an inhibition of -2% (enzyme activity; inhibitor; FRET; 0.1 µM).
`COc1cc2ncnc(Nc3ccc(Oc4ccccc4)cc3C)c2cc1OC` gave an inhibition of 95% (enzyme activity; inhibitor; 1 µM).
